In ChEMBL document CHEMBL4373711, “Development of 3,5-Dinitrophenyl-Containing 1,2,4-Triazoles and Their Trifluoromethyl Analogues as Highly Efficient Antitubercular Agents Inhibiting Decaprenylphosphoryl-β-d-ribofuranose 2'-Oxidase” (J Med Chem, 2019):
Converted amounts (≈) assume the structure as drawn. The source made the active and inactive calls. The calls are words filed in the database; no cut-off is given here.

Assays:
[1] = tested on: Trichophyton interdigitale; assay: Antifungal activity against Trichophyton interdigitale ATCC 9533 CCM 8377 at highest concentration measured after 72 to 120 hrs by alamar blue dye based broth microdilution assay; format: functional
[2] = tested on: Lichtheimia corymbifera; assay: Antifungal activity against Lichtheimia corymbifera CCM 8077 at highest concentration measured after 24 to 48 hrs by alamar blue dye based broth microdilution assay; format: functional, organism-based
[3] = tested on: Staphylococcus aureus; assay: Antibacterial activity against methicillin-resistant Staphylococcus aureus subsp. aureus ATCC 43300 CCM 4750 at highest concentration measured after 24 to 48 hrs by alamar blue dye based broth microdilution assay; format: functional, organism-based
[4] = tested on: Pichia kudriavzevii; assay: Antifungal activity against Candida krusei ATCC 6258 CCM8271 at highest concentration measured after 24 to 48 hrs by alamar blue dye based broth microdilution assay; format: functional, organism-based
[5] = tested on: Pseudomonas aeruginosa; assay: Antibacterial activity against Pseudomonas aeruginosa ATCC 27853 CCM 3955 at highest concentration measured after 24 to 48 hrs by alamar blue dye based broth microdilution assay; format: functional, organism-based
[6] = Cytotoxicity against human A431 cells assessed as cell viability at 30 uM after 48 hrs by CellTiter 96 aqueous one solution assay relative to control; format: cell-based, A-431; settings: read-out: Activity
Outline: (§1)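 HepG2 (DMEM, 10% FBS, 1 mM pyruvate) or A431 (DMEM, 10% FBS) seeded 10,000 cells/well, 24 h at 37 °C, 5% CO2, then 30 µM compound for 48 h. MTS reagent 60 min, absorbance 490 nm, background subtracted; 0.1% DMSO vehicle = 100%, 10% SDS = 0% viability.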

[7] = tested on: Candida albicans; assay: Antifungal activity against Candida albicans ATCC 24433 CCM 8320 at highest concentration measured after 24 to 48 hrs by alamar blue dye based broth microdilution assay; format: functional, organism-based
[8] = tested on: Mycobacterium avium; assay: Antimycobacterial activity against Mycobacterium avium CNCTC My 330/88 after 14 days; format: functional; settings: CNCTC My 330/88, 336 h
Outline: (§2)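 M. avium was tested by microdilution in Šula's semisynthetic medium, with compounds dissolved in DMSO and serially diluted from 1000 down to 1. Inoculum was a 1.0 McFarland suspension diluted 10-5. Plates were incubated at 37 °C and read at 14 and 21 days. […] Isoniazid and rifampicin served as standards.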

[9] = tested on: Klebsiella pneumoniae; assay: Antibacterial activity against Klebsiella pneumoniae at highest concentration measured after 24 to 48 hrs by alamar blue dye based broth microdilution assay; format: functional, organism-based
[10] = tested on: Mycobacterium tuberculosis; assay: Antimycobacterial activity against Mycobacterium tuberculosis H37Rv CNCTC My 331/88 after 14 days; format: functional; settings: H37Rv CNCTC My 331/88, 336 h
Outline: (§3)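 M. tuberculosis strains (H37Rv and clinical MDR/XDR isolates) tested by microdilution in Šula's semisynthetic medium. Compounds were dissolved in DMSO and tested at 32 to 0.03 µM in twofold steps. Inoculum was a 1.0 McFarland suspension diluted 10-3. Plates were incubated at 37 °C and read at 14 and 21 days.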

[11] = tested on: Staphylococcus aureus; assay: Antibacterial activity against Staphylococcus aureus subsp. aureus ATCC 29213 CCM 4223 at highest concentration measured after 24 to 48 hrs by alamar blue dye based broth microdilution assay; format: functional, organism-based
[12] = tested on: Aspergillus fumigatus; assay: Antifungal activity against Aspergillus fumigatus ATCC 204305 at highest concentration measured after 24 to 48 hrs by alamar blue dye based broth microdilution assay; format: functional, organism-based
[13] = tested on: Mycobacterium kansasii; assay: Antimycobacterial activity against Mycobacterium kansasii CNCTC My 235/80 after 7 days; format: functional; settings: CNCTC My 235/80, 168 h
Outline: (§4)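 Microdilution in Šula's semisynthetic medium; compounds in DMSO at 32–0.03 µM. Inoculum from 1.0 McFarland suspension diluted 10-4. […] Isoniazid and rifampicin as reference drugs.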

[14] = tested on: Mycobacterium tuberculosis; assay: Antimycobacterial activity against Mycobacterium tuberculosis H37Rv CNCTC My 331/88 after 21 days; format: functional; settings: H37Rv CNCTC My 331/88, 504 h; outline: as §3
[15] = tested on: A-431; assay: Cytotoxicity against human A431 cells assessed as reduction in cell viability after 48 hrs by CellTiter 96 aqueous one solution assay; format: cell-based; settings: A-431, 48 h
[16] = tested on: HepG2; assay: Cytotoxicity against human HepG2 cells assessed as reduction in cell viability after 48 hrs by CellTiter 96 aqueous one solution assay; format: cell-based; settings: HepG2, 48 h
[17] = tested on: Candida parapsilosis; assay: Antifungal activity against Candida parapsilosis ATCC 22019 CCM 8260 at highest concentration measured after 24 to 48 hrs by alamar blue dye based broth microdilution assay; format: functional, organism-based
[18] = tested on: Serratia marcescens; assay: Antibacterial activity against Serratia marcescens at highest concentration measured after 24 to 48 hrs by alamar blue dye based broth microdilution assay; format: functional, organism-based
[19] = tested on: Mycobacterium avium; assay: Antimycobacterial activity against Mycobacterium avium CNCTC My 330/88 after 21 days; format: functional; settings: CNCTC My 330/88, 504 h; outline: as §2
[20] = tested on: Escherichia coli; assay: Antibacterial activity against Escherichia coli ATCC 25922 CCM 3954 at highest concentration measured after 24 to 48 hrs by alamar blue dye based broth microdilution assay; format: functional, organism-based
[21] = tested on: Mycobacterium kansasii; assay: Antimycobacterial activity against Mycobacterium kansasii 6509/96 after 14 days; format: functional; settings: 6509/96, 336 h; outline: as §4
[22] = tested on: Staphylococcus epidermidis; assay: Antibacterial activity against Staphylococcus epidermidis at highest concentration measured after 24 to 48 hrs by alamar blue dye based broth microdilution assay; format: functional, organism-based
[23] = tested on: Mycobacterium kansasii; assay: Antimycobacterial activity against Mycobacterium kansasii 6509/96 after 21 days; format: functional; settings: 6509/96, 504 h; outline: as §4
[24] = tested on: Mycobacterium kansasii; assay: Antimycobacterial activity against Mycobacterium kansasii CNCTC My 235/80 after 21 days; format: functional; settings: CNCTC My 235/80, 504 h; outline: as §4
[25] = tested on: Mycobacterium kansasii; assay: Antimycobacterial activity against Mycobacterium kansasii CNCTC My 235/80 after 14 days; format: functional; settings: CNCTC My 235/80, 336 h; outline: as §4
[26] = tested on: Mycobacterium kansasii; assay: Antimycobacterial activity against Mycobacterium kansasii 6509/96 after 7 days; format: functional; settings: 6509/96, 168 h; outline: as §4
[27] = Cytotoxicity against human HepG2 cells assessed as cell viability at 30 uM after 48 hrs by CellTiter 96 aqueous one solution assay relative to control; format: cell-based; settings: read-out: Activity; outline: as §1
[28] = tested on: Enterococcus faecalis; assay: Antibacterial activity against Enterococcus faecalis ATCC 29212 CCM 4224 at highest concentration measured after 24 to 48 hrs by alamar blue dye based broth microdilution assay; format: functional, organism-based
[29] = tested on: Aspergillus flavus; assay: Antifungal activity against Aspergillus flavus CCM 8363 at highest concentration measured after 24 to 48 hrs by alamar blue dye based broth microdilution assay; format: functional, organism-based
[30] = tested on: Candida tropicalis; assay: Antifungal activity against Candida tropicalis ATCC 750 CCM 8264 at highest concentration measured after 24 to 48 hrs by alamar blue dye based broth microdilution assay; format: functional, organism-based

| Compound | Activity [1] | Activity [2] | Activity [3] | Activity [4] | Activity [5] | viability at 48 h, 30 µM [6] [%] | Activity [7] | MIC99 [8] [µM] | Activity [9] | MIC99 [10] [µM] | Activity [11] | Activity [12] | MIC99 [13] [µM] | MIC99 [14] [µM] | IC50 [15] [µM] | IC50 [16] [µM] | Activity [17] | Activity [18] | MIC99 [19] [µM] | Activity [20] | also measured |
| --- | --- | --- | --- | --- | --- | --- | --- | --- | --- | --- | --- | --- | --- | --- | --- | --- | --- | --- | --- | --- | --- |
| O=[N+]([O-])c1cc(-c2nnc(SCc3ccc(Cl)cc3)n2Cc2ccccc2)cc(C(F)(F)F)c1 | inactive | inactive | inactive | inactive | inactive | 121 | inactive | 250 (≈ 126 µg/mL) | inactive | 0.5 (≈ 0.252 µg/mL) | inactive | inactive | 0.5 (≈ 0.252 µg/mL) | 0.5 (≈ 0.252 µg/mL) | > 30 | > 30 | inactive | inactive | 250 (≈ 126 µg/mL) | inactive | MIC99 [21]: 0.5 µM (≈ 0.252 µg/mL); Activity [22]: inactive; MIC99 [23]: 0.5 µM (≈ 0.252 µg/mL); MIC99 [24]: 0.5 µM (≈ 0.252 µg/mL); MIC99 [25]: 0.5 µM (≈ 0.252 µg/mL); MIC99 [26]: 0.5 µM (≈ 0.252 µg/mL); viability at 48 h, 30 µM [27]: 68%; Activity [28]: inactive; Activity [29]: inactive; Activity [30]: inactive |
| O=[N+]([O-])c1cc(CSc2nnc(-c3ccc(Cl)cc3)n2Cc2ccccc2)cc(C(F)(F)F)c1 | inactive | inactive | inactive | inactive | inactive | 73 | inactive | 250 (≈ 126 µg/mL) | inactive | 32 (≈ 16.2 µg/mL) | inactive | inactive | 32 (≈ 16.2 µg/mL) | > 32 | > 30 | > 30 | inactive | inactive | 250 (≈ 126 µg/mL) | inactive | MIC99 [21]: > 32 µM; Activity [22]: inactive; MIC99 [23]: > 32 µM; MIC99 [24]: > 32 µM; MIC99 [25]: > 32 µM; MIC99 [26]: > 32 µM; viability at 48 h, 30 µM [27]: 107%; Activity [28]: inactive; Activity [29]: inactive; Activity [30]: inactive |
| O=[N+]([O-])c1cc(CSc2nnc(-c3ccc(Cl)cc3)n2Cc2ccccc2)cc([N+](=O)[O-])c1 | inactive | inactive | inactive | inactive | inactive | 73 | inactive | 250 (≈ 120 µg/mL) | inactive | 4 (≈ 1.93 µg/mL) | inactive | inactive | 4 (≈ 1.93 µg/mL) | 4 (≈ 1.93 µg/mL) | > 30 | > 30 | inactive | inactive | 250 (≈ 120 µg/mL) | inactive | MIC99 [21]: 8 µM (≈ 3.86 µg/mL); Activity [22]: inactive; MIC99 [23]: 8 µM (≈ 3.86 µg/mL); MIC99 [24]: 8 µM (≈ 3.86 µg/mL); MIC99 [25]: 8 µM (≈ 3.86 µg/mL); MIC99 [26]: 8 µM (≈ 3.86 µg/mL); viability at 48 h, 30 µM [27]: 104%; Activity [28]: inactive; Activity [29]: inactive; Activity [30]: inactive |
